Active and inactive are the calls of the source. No cut-off for these calls is given here.
How the values were obtained:
MCF7 = assay: Cytotoxicity against human MCF7 cells assessed as growth inhibition after 24 hrs by MTT assay; assay type: functional, cell-based; conditions: MCF7, 24 h
Method in brief: (§1)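 Cells seeded at 8000/well in RPMI-1640 with 10% heat-inactivated FBS and left to adhere 10 h. Compound then added in RPMI-1640 with 1% FBS and 0.1% DMSO for 24 h at 37 °C. MTT added for 4 h, formazan dissolved in DMSO, OD read at 590 nm. Inhibition calculated relative to control and zero-setting wells; IC50 derived from inhibition ratios; two experiments in triplicate.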

[1] = Cytotoxicity against human 3AO cells assessed as growth inhibition after 24 hrs by MTT assay; assay type: functional, cell-based; method in brief: as §1
[2] = Cytotoxicity against human PC3 cells assessed as growth inhibition after 24 hrs by MTT assay; assay type: functional, cell-based; conditions: PC-3, 24 h; method in brief: as §1
K562 = assay: Cytotoxicity against human K562 cells assessed as growth inhibition after 24 hrs by MTT assay; assay type: functional, cell-based; conditions: K562, 24 h; method in brief: as §1
HeLa = assay: Cytotoxicity against human HeLa cells assessed as growth inhibition after 24 hrs by MTT assay; assay type: functional, cell-based; method in brief: as §1
[3] = Cytotoxicity against human BEAS2B cells assessed as growth inhibition after 24 hrs by MTT assay; assay type: cell-based; conditions: BEAS-2B; method in brief: as §1
HUVEC = assay: Antiangiogenic activity against HUVEC cells assessed as inhibition of VEGF-induced tube formation after 8 hrs by microscopic analysis; assay type: functional, cell-based; conditions: Homo sapiens
Method in brief: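 HUVECs trypsinized and seeded on Matrigel (polymerized 1 h, 37 °C) at 10^5 cells/well, incubated with compound at 0.1, 1 and 10 µg/mL for 8 h at 37 °C in CO2 until tube networks formed; Pazopanib as positive control. Morphology imaged in five random fields per well; experiment repeated 3 times.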

Danio rerio [4] = species on record: Danio rerio; assay: Antiangiogenic activity against transgenic zebra fish embryos expressing green fluorescence protein assessed as inhibition of intersegmental vessel formation at 10 to 100 uM after 24 hrs by confocal fluorescence microscopy; assay type: functional, organism-based
Method in brief: (§2)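 Tg(flk1:GFP) embryos, dechorionated one day post-fertilization, 10 per well in 3 mL assay solution with 0.1% PTU added; compounds at 10, 50, 100 µM, 0.2% DMSO as vehicle control, vatalanib as positive control; 28 °C. ISV formation scored by confocal microscopy (50- and 100-fold) after 24 h treatment; repeated at least three times.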

[5] = molecular target: Fibroblast growth factor receptor 1 (Homo sapiens) (UniProt P11362); assay: Inhibition of human recombinant FGFR1 at 1 uM after 50 mins by microtiter plate based luciferase reporter gene assay
Sequence of Fibroblast growth factor receptor 1 (Homo sapiens) (P11362 22-822 limits assumed): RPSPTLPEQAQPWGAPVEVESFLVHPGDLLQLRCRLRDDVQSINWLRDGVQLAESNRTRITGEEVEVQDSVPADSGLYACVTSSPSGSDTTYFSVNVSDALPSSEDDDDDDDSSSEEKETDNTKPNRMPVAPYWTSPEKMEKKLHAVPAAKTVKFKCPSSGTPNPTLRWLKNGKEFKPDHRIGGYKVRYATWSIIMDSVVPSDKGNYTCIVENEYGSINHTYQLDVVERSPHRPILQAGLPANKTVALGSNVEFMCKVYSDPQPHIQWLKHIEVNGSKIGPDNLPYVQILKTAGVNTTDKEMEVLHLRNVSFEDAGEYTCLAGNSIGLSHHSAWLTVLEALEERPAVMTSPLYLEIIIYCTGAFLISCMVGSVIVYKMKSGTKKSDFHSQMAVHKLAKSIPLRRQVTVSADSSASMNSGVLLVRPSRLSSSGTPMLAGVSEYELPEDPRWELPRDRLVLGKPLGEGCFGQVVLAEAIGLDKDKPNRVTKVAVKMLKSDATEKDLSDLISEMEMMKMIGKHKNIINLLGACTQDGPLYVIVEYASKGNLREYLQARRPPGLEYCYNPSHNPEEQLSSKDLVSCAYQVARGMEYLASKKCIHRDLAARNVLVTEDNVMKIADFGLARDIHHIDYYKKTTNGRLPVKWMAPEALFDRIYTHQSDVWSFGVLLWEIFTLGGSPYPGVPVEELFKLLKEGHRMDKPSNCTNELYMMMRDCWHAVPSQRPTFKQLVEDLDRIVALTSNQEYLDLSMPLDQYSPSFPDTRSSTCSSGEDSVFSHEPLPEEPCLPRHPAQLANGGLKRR

[6] = molecular target: Vascular endothelial growth factor receptor 2 (Homo sapiens) (UniProt P35968); conditions: at 1 µM
Sequence of Vascular endothelial growth factor receptor 2 (Homo sapiens) (P35968 whole entry): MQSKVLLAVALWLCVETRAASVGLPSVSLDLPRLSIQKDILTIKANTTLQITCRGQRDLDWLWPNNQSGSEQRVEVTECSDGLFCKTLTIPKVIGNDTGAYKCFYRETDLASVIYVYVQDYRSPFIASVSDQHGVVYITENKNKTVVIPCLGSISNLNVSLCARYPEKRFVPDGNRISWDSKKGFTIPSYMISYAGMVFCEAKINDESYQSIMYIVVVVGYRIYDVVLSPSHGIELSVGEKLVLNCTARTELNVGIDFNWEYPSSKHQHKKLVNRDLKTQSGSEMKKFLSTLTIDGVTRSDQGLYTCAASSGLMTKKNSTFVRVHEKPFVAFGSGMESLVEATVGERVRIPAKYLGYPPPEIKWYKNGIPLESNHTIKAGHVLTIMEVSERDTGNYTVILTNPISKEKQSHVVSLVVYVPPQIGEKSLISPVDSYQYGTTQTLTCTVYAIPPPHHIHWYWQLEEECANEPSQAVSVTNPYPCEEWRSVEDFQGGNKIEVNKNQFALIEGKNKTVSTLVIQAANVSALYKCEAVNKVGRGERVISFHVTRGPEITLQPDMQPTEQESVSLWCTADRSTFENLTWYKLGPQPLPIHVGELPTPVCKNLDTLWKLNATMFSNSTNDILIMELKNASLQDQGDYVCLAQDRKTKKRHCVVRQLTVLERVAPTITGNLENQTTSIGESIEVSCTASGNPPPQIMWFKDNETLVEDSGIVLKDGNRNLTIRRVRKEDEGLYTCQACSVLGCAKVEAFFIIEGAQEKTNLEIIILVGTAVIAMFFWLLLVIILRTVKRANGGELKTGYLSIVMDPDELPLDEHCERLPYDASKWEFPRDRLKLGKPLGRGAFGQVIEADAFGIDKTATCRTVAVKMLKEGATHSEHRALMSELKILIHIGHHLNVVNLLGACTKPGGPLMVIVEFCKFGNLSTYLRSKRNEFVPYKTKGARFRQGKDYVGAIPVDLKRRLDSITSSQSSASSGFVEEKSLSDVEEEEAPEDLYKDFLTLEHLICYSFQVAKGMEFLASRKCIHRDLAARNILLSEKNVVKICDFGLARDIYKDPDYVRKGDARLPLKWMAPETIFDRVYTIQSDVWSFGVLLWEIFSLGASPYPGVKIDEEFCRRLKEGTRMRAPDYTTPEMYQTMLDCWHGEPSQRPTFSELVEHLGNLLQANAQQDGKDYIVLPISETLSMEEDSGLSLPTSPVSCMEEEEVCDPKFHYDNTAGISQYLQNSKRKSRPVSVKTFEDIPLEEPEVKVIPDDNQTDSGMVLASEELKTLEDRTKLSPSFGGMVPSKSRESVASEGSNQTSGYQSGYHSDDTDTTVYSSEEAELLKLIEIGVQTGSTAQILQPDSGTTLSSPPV

Danio rerio [7] = species on record: Danio rerio; assay: Antiangiogenic activity against transgenic zebra fish embryos expressing green fluorescence protein assessed as inhibition of intersegmental vessel formation at 100 uM after 24 hrs by confocal fluorescence microscopy; assay type: functional, organism-based; method in brief: as §2

SMILES	IC50 (MCF7) [µM]	IC50 [1] [µM]	IC50 [2] [µM]	IC50 (K562) [µM]	IC50 (HeLa) [µM]	IC50 [3] [µM]	inhibition (HUVEC)	inhibition (Danio rerio [4])	inhibition [5] [%]	inhibition [6] [%]	inhibition (Danio rerio [7])
COc1ccc(NC(=O)Cn2c(=O)c(/C=C\c3ccncc3)nc3ccccc32)cc1OC	> 100	> 100	> 100	55.2	> 100	> 100	–	–	–	–	–
O=C(Cn1c(=O)c(/C=C\c2ccncc2)nc2ccccc21)Nc1ccc(Cl)c(Cl)c1	47.6	> 100	> 100	> 100	> 100	> 100	Dose-dependent effect	Dose-dependent effect	8	56	–
O=C(Cn1c(=O)c(/C=C\c2ccncc2)nc2ccccc21)Nc1ccc(Cl)cc1	> 100	> 100	> 100	50.4	> 100	> 100	Dose-dependent effect	Dose-dependent effect	5	44	–
O=C(COc1nc2ccccc2nc1/C=C\c1ccncc1)Nc1ccc(Cl)cc1	> 100	> 100	> 100	49.9	> 100	> 100	Dose-dependent effect	Active	0	37	–
O=C(Cn1c(=O)c(/C=C\c2ccncc2)nc2ccccc21)Nc1ccccc1	> 100	> 100	> 100	55.5	> 100	> 100	–	–	–	–	–
COc1cc2nc(/C=C\c3ccncc3)c(=O)n(CC(=O)Nc3ccccc3)c2cc1OC	> 100	55.6	> 100	> 100	> 100	> 100	–	–	–	–	–
Cc1ccc(C(=O)Nc2ccc(Cn3c(=O)c(C)nc4ccccc43)cc2)cc1	> 100	> 100	> 100	> 100	> 100	> 100	–	–	–	–	–
Cc1ccc(NC(=O)COc2nc3ccccc3nc2C)cc1	> 100	> 100	> 100	> 100	74.6	> 100	–	–	–	–	–
Cc1ccc(NC(=O)COc2nc3ccccc3nc2/C=C\c2ccncc2)cc1	60.2	> 100	> 100	> 100	> 100	> 100	–	–	–	–	–
Cc1ccccc1NC(=O)Cn1c(=O)c(/C=C\c2ccncc2)nc2ccccc21	> 100	69.7	> 100	> 100	> 100	> 100	–	–	–	–	–
O=C(Cn1c(=O)c(/C=C\c2ccncc2)nc2ccccc21)Nc1ccc(F)cc1	49	> 100	59.9	> 100	> 100	> 100	Dose-dependent effect	inactive	2	6	–
Cc1nc2ccccc2n(Cc2ccc(NC(=O)c3ccc(Cl)cc3)cc2)c1=O	47.6	> 100	39.6	> 100	> 100	> 100	–	–	–	–	–
Cc1nc2ccccc2n(CC(=O)Nc2ccc(Cl)cc2)c1=O	> 100	40.2	> 100	> 100	> 100	> 100	Dose-dependent effect	–	0	19	Active
Cc1nc2ccccc2n(CC(=O)Nc2ccc(F)cc2)c1=O	> 100	> 100	> 100	> 100	55.5	> 100	–	–	–	–	–
Cc1ccc(Nc2nccc(N(C)c3ccc4c(C)n(C)nc4c3)n2)cc1S(N)(=O)=O [PAZOPANIB]	76.8	50.2	> 100	89.3	> 100	> 100	–	–	–	–	–
Cc1nc2ccccc2nc1OCC(=O)Nc1ccc(Cl)cc1	> 100	> 100	68	> 100	> 100	> 100	–	–	–	–	–
